In ChEMBL document CHEMBL4325893, “Synthesis and antibacterial profiles of targeted triclosan derivatives” (2019):
In brackets after ≈: the same amount, converted by molar mass.

Columns and labels:
Citrobacter freundii [1] = test: Antibacterial activity against Citrobacter freundii 8090 after 18 hrs; type: functional; conditions: Citrobacter freundii, 8090, 18 h
In short: (§1)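 Broth microdilution in Nutrient Broth No. 2; stocks in ethanol diluted to 0.01–128 µg/ml (triclosan) or 0.25–256 µg/ml (glycosides). Overnight 37 °C NB2 cultures diluted 1 in 10^4 in saline and added to the dilutions. Incubation at 37 °C with agitation, OD read every 15 min; MIC is the lowest concentration preventing any OD rise after 18 h.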

Citrobacter freundii [2] = test: Antibacterial activity against Citrobacter freundii OCC 851 after 18 hrs; type: functional; conditions: OCC 851, 18 h; in short: as §1
Escherichia coli [3] = test: Antibacterial activity against Escherichia coli 700728 after 18 hrs; type: functional; conditions: Escherichia coli, 700728, 18 h; in short: as §1
Staphylococcus aureus [4] = test: Antibacterial activity against Staphylococcus aureus ATCC 29213 after 18 hrs; type: functional; conditions: ATCC 29213, 18 h; in short: as §1
Proteus mirabilis = test: Antibacterial activity against Proteus mirabilis ATCC 12453 after 18 hrs; type: functional; conditions: ATCC 12453, 18 h; in short: as §1
Klebsiella pneumoniae = test: Antibacterial activity against Klebsiella pneumoniae ATCC 13883 after 18 hrs; type: functional; conditions: ATCC 13883, 18 h; in short: as §1
Streptococcus viridans = test: Antibacterial activity against Streptococcus viridans OCC 234 after 18 hrs; type: functional; conditions: OCC 234, 18 h
In short: (§2)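 Broth microdilution in Nutrient Broth No. 2. Ethanol stocks were diluted in broth to 0.01–128 µg/ml for triclosan and 0.25–256 µg/ml for glycosides. Overnight 37°C NB2 cultures were diluted 1 in 10^4 in saline and added to the wells. Plates were incubated at 37°C with OD read every 15 min after agitation. MIC was the lowest concentration giving no OD increase at 18 h.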

Salmonella enteritidis = test: Antibacterial activity against Salmonella enterica subspecies enterica serotype Enteritidis 13076 after 18 hrs; type: functional, Salmonella enterica subsp. enterica serovar Enteritidis; conditions: Salmonella enterica, 13076, 18 h; in short: as §1
Streptococcus pneumoniae = test: Antibacterial activity against Streptococcus pneumoniae 6305 after 18 hrs; type: functional; conditions: Streptococcus pneumoniae, 6305, 18 h; in short: as §2
Escherichia coli [5] = test: Antibacterial activity against Escherichia coli OCC 122 after 18 hrs; type: functional; conditions: OCC 122, 18 h; in short: as §1
Pseudomonas aeruginosa = test: Antibacterial activity against Pseudomonas aeruginosa ATCC 27853 after 18 hrs; type: functional; conditions: ATCC 27853, 18 h; in short: as §1
Escherichia coli [6] = test: Antibacterial activity against Escherichia coli ATCC 8739 after 18 hrs; type: functional; conditions: ATCC 8739, 18 h; in short: as §1
[7] = Antibacterial activity against Enterobacter cloacae ATCC 13047 after 18 hrs; type: functional, Enterobacter cloacae subsp. cloacae; conditions: ATCC 13047, 18 h; in short: as §1
Escherichia coli [8] = test: Antibacterial activity against Escherichia coli ATCC 11775 after 18 hrs; type: functional; in short: as §1
Streptococcus pyogenes = test: Antibacterial activity against Streptococcus pyogenes ATCC 19615 after 18 hrs; type: functional; conditions: ATCC 19615, 18 h; in short: as §2
Streptococcus agalactiae = test: Antibacterial activity against Streptococcus agalactiae OCC 182 after 18 hrs; type: functional; conditions: OCC 182, 18 h; in short: as §2
Escherichia coli [9] = test: Antibacterial activity against Escherichia coli NCTC 13216 after 18 hrs; type: functional; conditions: NCTC 13216, 18 h; in short: as §1
[10] = Antibacterial activity against Salmonella enterica subspecies enterica serotype Indiana OCC 597 after 18 hrs; type: functional, Salmonella enterica subsp. enterica serovar Indiana; conditions: OCC 597, 18 h; in short: as §1
Proteus vulgaris = test: Antibacterial activity against Proteus vulgaris OCC 195 after 18 hrs; type: functional; conditions: OCC 195, 18 h; in short: as §1
Salmonella typhimurium = test: Antibacterial activity against Salmonella enterica subspecies enterica serotype typhimurium ATCC 14028 after 18 hrs; type: functional, Salmonella enterica subsp. enterica serovar Typhimurium; conditions: ATCC 14028, 18 h; in short: as §1
Escherichia coli [11] = test: Antibacterial activity against Escherichia coli ATCC 10536 after 18 hrs; type: functional; conditions: ATCC 10536, 18 h; in short: as §1
[12] = system: Staphylococcus epidermidis; test: Antibacterial activity against Staphylococcus epidermidis ATCC 12228 after 18 hrs; type: functional; conditions: ATCC 12228, 18 h; in short: as §1
Staphylococcus aureus [13] = test: Antibacterial activity against Staphylococcus aureus ATCC 9144 after 18 hrs; type: functional; conditions: ATCC 9144, 18 h; in short: as §1
[14] = Antibacterial activity against Salmonella enterica subspecies enterica serotype Pullorum OCC 273 after 18 hrs; type: functional, Salmonella enterica subsp. enterica serovar Pullorum; conditions: OCC 273, 18 h; in short: as §1
[15] = Antibacterial activity against Salmonella enterica subspecies enterica serotype Virchow NCTC 5742 after 18 hrs; type: functional, Salmonella enterica subsp. enterica serovar Virchow; conditions: NCTC 5742, 18 h; in short: as §1
Enterococcus faecium = test: Antibacterial activity against Enterococcus faecium ATCC 19434 after 18 hrs; type: functional; conditions: ATCC 19434, 18 h; in short: as §1
[16] = system: Staphylococcus saprophyticus; test: Antibacterial activity against Staphylococcus saprophyticus ATCC 15305 after 18 hrs; type: functional; conditions: ATCC 15305, 18 h; in short: as §2
[17] = system: Salmonella enterica subsp. enterica serovar Abony; test: Antibacterial activity against Salmonella enterica subspecies enterica serotype Abony NCTC 6017 after 18 hrs; type: functional; conditions: NCTC 6017, 18 h; in short: as §1

SMILES: OC[C@H]1O[C@@H](Oc2cc(Cl)ccc2Oc2ccc(Cl)cc2Cl)[C@H](O)[C@@H](O)[C@@H]1O
- MIC (Citrobacter freundii [1]): 64 µg/mL (≈ 142 µM)
- MIC (Citrobacter freundii [2]): 64 µg/mL (≈ 142 µM)
- MIC (Escherichia coli [3]): 8 to 64 µg/mL (≈ 17.7 to 142 µM)
- MIC (Staphylococcus aureus [4]): 4 to 8 µg/mL (≈ 8.86 to 17.7 µM)
- MIC (Proteus mirabilis): 16 µg/mL (≈ 35.4 µM)
- MIC (Klebsiella pneumoniae): 0.5 µg/mL (≈ 1.11 µM)
- MIC (Streptococcus viridans): 256 µg/mL (≈ 567 µM)
- MIC (Salmonella enteritidis): 16 to 32 µg/mL (≈ 35.4 to 70.8 µM)
- MIC (Streptococcus pneumoniae): 128 µg/mL (≈ 283 µM)
- MIC (Escherichia coli [5]): 8 to 64 µg/mL (≈ 17.7 to 142 µM)
- MIC (Pseudomonas aeruginosa): > 256 µg/mL
- MIC (Escherichia coli [6]): 8 to 64 µg/mL (≈ 17.7 to 142 µM)
- MIC [7]: 16 µg/mL (≈ 35.4 µM)
- MIC (Escherichia coli [8]): 8 to 64 µg/mL (≈ 17.7 to 142 µM)
- MIC (Streptococcus pyogenes): 32 µg/mL (≈ 70.8 µM)
- MIC (Streptococcus agalactiae): 256 µg/mL (≈ 567 µM)
- MIC (Escherichia coli [9]): 8 to 64 µg/mL (≈ 17.7 to 142 µM)
- MIC [10]: 16 to 32 µg/mL (≈ 35.4 to 70.8 µM)
- MIC (Proteus vulgaris): 64 µg/mL (≈ 142 µM)
- MIC (Salmonella typhimurium): 16 to 32 µg/mL (≈ 35.4 to 70.8 µM)
- MIC (Escherichia coli [11]): 8 to 64 µg/mL (≈ 17.7 to 142 µM)
- MIC [12]: 8 to 16 µg/mL (≈ 17.7 to 35.4 µM)
- MIC (Staphylococcus aureus [13]): 4 to 8 µg/mL (≈ 8.86 to 17.7 µM)
- MIC [14]: 16 to 32 µg/mL (≈ 35.4 to 70.8 µM)
- MIC [15]: 16 to 32 µg/mL (≈ 35.4 to 70.8 µM)
- MIC (Enterococcus faecium): > 256 µg/mL
- MIC [16]: 64 µg/mL (≈ 142 µM)
- MIC [17]: 16 to 32 µg/mL (≈ 35.4 to 70.8 µM)
